# Laboratory results published in ChEMBL document CHEMBL4513216, “Probing the Open Global Health Chemical Diversity Library for Multistage-Active Starting Points for Next-Generation Antimalarials” (ACS Infect Dis, 2020).
# Experiment: Toxicity liver stage against HepG2, at 10uM
# Format: cell-based
# Parameters: test concentration 10 uM, cell line HepG2-A16-CD81EGFP
# Conditions: human, HepG2-A16-CD81EGFP cells; read-out: INHIBITION
# Summary of the method: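 Uninfected HepG2-A16-CD81EGFP cells, 3 × 10^3 per well, 1536-well, plated on prespotted compound at 10 μM final, parasite-free screening media added to match infected plates; puromycin 10 μM positive, DMSO 0.5% negative; run in parallel with 48 h PbLuc assay at 37 °C, 5% CO2; viability by CellTiter-Glo luminescence, normalized to controls.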
row,Compound,cytotoxicity at 10 µM [%]
1,O=C1CO[C@H]2CN(C3CCOCC3)C[C@H]2N1Cc1ccc(F)cc1,-6.35
2,Cc1ccc(S(=O)(=O)Cc2noc([C@@H]3C[C@@H](O)CN3C)n2)cc1,0.847
3,COc1coc(C(=O)Nc2nc(C)cs2)cc1=O,-3.96
4,Cc1nn(C2CCS(=O)(=O)C2)c(O)c1CCc1ccccc1 (configuration not stated),-50.2
5,CNC(=O)Cn1c(CO)cnc1SCc1ccccc1Cl,2.6
6,CCOC(=O)c1ccc(NC(=O)Cn2cc(I)cn2)cc1,2.96
7,COc1cccc(CNC(=O)c2cc(C)nc(N3CCCCC3)n2)c1,20
8,O=C(Nc1cc(-c2ccncc2)no1)C1CCC1,-12.6
9,CCn1nc(C)c2nc(C(C)C)nc(N3CCCCC3)c21,-7.67
10,Cc1nc(CCC(N)=O)cc(C2CCCCN2S(C)(=O)=O)n1 (configuration not stated),-13
11,Cc1ccsc1C(=O)NCc1ccnc(C2CCCOC2)n1 (configuration not stated),-23.6
12,Cn1cnc(CN2Cc3nccn3CC2c2ccccc2)c1 (configuration not stated),2.98
13,CCn1ncc(S(=O)(=O)N[C@@H]2CC[C@@H](n3ccnc3C)[C@@H]2O)c1C,3.65
14,Cc1c[nH]nc1C1CCCN(c2cnccn2)C1 (configuration not stated),8.75
15,COc1cccc(C(=O)N2C[C@@H](c3ccccc3)[C@@H]3NCCCC[C@@H]32)c1,-14.1
16,O=C(c1ccco1)N1CCC(n2nc(-c3cccs3)ccc2=O)CC1,-32.3
17,CC(Cn1cccn1)NCC(=O)NC1CCOCC1 (configuration not stated),2.51
18,CC(C)N(C)CC(=O)N1CCCC(n2ccnc2)C1 (configuration not stated),5.56
19,Cc1ccc(-c2nnc(CCC(=O)N3CCCC3c3ccc[nH]3)o2)cc1 (configuration not stated),-1.31
20,COc1ccc(NCc2ccccc2N2CCN(C(C)=O)CC2)cn1,1.85
21,CC(C)N(C)C(=O)C1CSCN1S(=O)(=O)c1cc(Cl)ccc1Cl (configuration not stated),-1.57
22,O=C(COC1CCOC1)N(CC(F)F)c1cccc(Cl)c1 (configuration not stated),3.44
23,N#Cc1ccc(CN2CCc3sccc3C2)c(F)c1,-5.13

row,Compound,cytotoxicity at 10 µM [%]
1,OCCC1CCN(c2ccnc3ccsc23)C1 (configuration not stated),2.35
2,Cn1cc(CC(=O)N2CCCC(c3ccn[nH]3)C2)cn1 (configuration not stated),-4.89
3,CCCNc1nnc(S(=O)(=O)CCOCC)s1,5.96
4,CC(C)COc1cncc(N2CCCC(CC(N)=O)C2)n1 (configuration not stated),-1.67
5,CCN(C(=O)Cn1cc(Cl)cn1)c1ccccc1,-8.01
6,CN(CC(=O)NCC(O)c1cccc(F)c1)C(=O)OC(C)(C)C (configuration not stated),1.2
7,CCN(CC)C(=O)CN1CCCC1C(=O)N(C)C (configuration not stated),12.5
8,CCN(Cc1ccccc1C)S(C)(=O)=O,9.23
9,COc1ccc(Br)cc1CN(C)C(C)c1nc(C)no1 (configuration not stated),-4.02
10,NC(=O)C(Nc1ccc(Cl)cc1)c1ccc(F)cc1 (configuration not stated),-0.82
11,COc1ccccc1C1(C(=O)N2CCN(CC(C)O)CC2)CC1 (configuration not stated),-3.51
12,CCCc1noc(CCCC(=O)N2CCCC(n3ccnc3C)C2)n1 (configuration not stated),-2.5
13,c1ccc(Cc2noc(CN3CCCCC3C3OCCO3)n2)cc1 (configuration not stated),-2.62
14,Cc1noc(Cl)c1CC(=O)NCCOc1ccc(F)cc1F,-2.64
15,Cc1nn(C(C)C)c(C)c1NC(=O)c1ccc(F)cc1,-2.27
16,Cc1ccc(C(=O)NS(C)(=O)=O)cc1-n1cccc1,-3.47
17,COCc1nc(C(=O)N(Cc2ccccc2)CC(C)C(=O)O)cs1 (configuration not stated),4
18,Cc1cc(C)cc(C(=O)Nc2ccc(CC3CC(=O)NC3=O)cc2)c1 (configuration not stated),-3
19,C=C(C)CN(CC)S(=O)(=O)c1cccc(F)c1C#N,-6.03
20,CC(C)(C)n1nc(C(=O)NC2CCN(CC(N)=O)CC2)cc1C1CC1,0.196
21,CC(C)NC(=O)CN(C)C1CCN(c2ccc(Cl)cn2)CC1,3.5
22,NC(=O)C1CCN(C(=O)c2ccccc2OCc2ccccc2Cl)CC1,-9.4
23,COCCN(CCC#N)Cn1cc(Cl)cn1,4.68

row,Compound,cytotoxicity at 10 µM [%]
1,Cc1cnc(CN(C)Cc2cccc(OC(F)(F)F)c2)cn1,2.4
2,Cc1cc(NC2CCN(c3ccccc3)C2)n2ncnc2n1 (configuration not stated),14.7
3,Cc1ccc(NC(=O)CN2CCCNC2=O)c(SC(F)(F)F)c1,-1.96
4,CS(=O)(=O)CCC(=O)NC1(c2cccc(Br)c2)CC1,-11.1
5,COc1ccc(CN(C)C(=O)CCc2c(C)nc(C)[nH]c2=O)cc1OC,-11.2
6,CCCOc1ccc(NC(=O)NCCC(=O)N(C)C)cc1Cl,-10.9
7,O=C(Cc1cccs1)NC1CCN(c2cccc(F)c2)CC1,-24.2
8,Cc1cc(N2CCC(N(C)C(=O)Nc3ccccc3)CC2)nc(C)n1,-19.4
9,CCC(CC)CN1CCC2(CCC(=O)N2OCc2ccccc2F)CC1,6.69
10,CCN(C)C(=O)c1ccc(N(C)Cc2cc(-c3ccncc3)no2)nc1,-2.04
11,CCCOc1c(CNC2CCSC2)cccc1OC (configuration not stated),4.36
12,O=C1CCCN1CCN1CC=C(c2cnn(C3CCS(=O)(=O)C3)c2)CC1 (configuration not stated),-0.36
13,CCn1c(CN(C)C)nnc1C1CCN(Cc2ccc(Cl)cc2)CC1,1.77
14,COc1c(F)cc(CN2CCC3(CC2)CN(C)C(=O)O3)cc1Cl,8.08
15,Cc1cc(C2CCCN2C(=O)CN2C(=O)OC(C)(C)C2=O)on1 (configuration not stated),-14.1
16,Cc1ccc(N2CCN(C(=O)[C@@H]3CCC(=O)N3)CC2=O)cc1,-4.18
17,Cc1ccc([C@H]2CN(CCO)C[C@@H]2NC(=O)CN2CCCCC2=O)o1,2.1
18,COc1cccc(Cn2cc(C3=CCN(CCO)CC3)cn2)c1,-10.2
19,CC(=O)c1cc(CC(=O)N2CCN(S(=O)(=O)c3ccccc3)CC2)cs1,-0.943
20,Cc1ccc(N2CC[C@@]3(O)CCN(S(C)(=O)=O)C[C@H]3C2)nn1,7.99
21,Cc1cc(C(=O)N2CCCCC2c2nc3cc(F)ccc3[nH]2)no1 (configuration not stated),19.6
22,CN(C)c1ccc(CC(=O)N2CCOCC(O)C2)cc1 (configuration not stated),13.3
23,COCCCC1(CO)CCCN(CCc2ccccn2)C1 (configuration not stated),7.42

row,Compound,cytotoxicity at 10 µM [%]
1,CC(c1ccco1)n1cc(-c2cc(CN3CCCC3)cs2)nn1 (configuration not stated),-23.6
2,Cc1nc(C2CCN(CC(=O)NC3CC3)CC2)cc(N2CCOCC2)n1,2.39
3,CSCC(=O)N1C[C@@H](C)[C@](O)(C(C)C)C1,9.24
4,c1ccc(Cn2cccn2)c(CN2CCC3(CCCNC3)C2)c1 (configuration not stated),-13
5,CCC(C(=O)N(C)Cc1cc(-c2ccccc2)n[nH]1)n1cccn1 (configuration not stated),-7.35
6,CCOCc1nc2c(c(NCc3cc(C)on3)n1)CCN(C(C)=O)CC2,2.24
7,CC(=O)NCCNc1nc(C2CCCC2)nc2c1cnn2C,7.39
8,CNc1nc(CN2C[C@@H](NC(C)=O)[C@H](c3ccc(C)o3)C2)cs1,-42.4
9,NC(=O)c1cc(-n2cc(-c3cccc(C(=O)O)c3)cn2)cs1,-0.387
10,Cc1cc(N2CCN(Cc3nccn3C)CC2)cc(C)n1,15.7
11,Cc1nc[nH]c1-c1nc2cc(S(=O)(=O)N3CCCC3)ccc2n1C,-14.2
12,COc1cccc(OC)c1CN1CCC2(CC(Nc3ccncn3)C2)C1 (configuration not stated),3.71
13,O=C(NCCc1ccco1)Nc1cc(C(F)(F)F)c[nH]c1=O,-12.3
14,N#Cc1cc(F)ccc1CN1CCCCC1Cn1cccn1 (configuration not stated),-2.93
15,Cc1cc(NC(=O)CN2CCCC2c2c(C)nn(C)c2C)on1 (configuration not stated),-2.9
16,CN(C)c1cc(C(=O)N2CCCCCC2)ccn1,-8.83
17,Cc1cc(CN2CCN(C(=O)CCCc3nc(C(C)C)no3)CC2)on1,-9.05
18,COc1cccc(CC(=O)N2CCCC(n3nc(C)cc3C)C2)c1 (configuration not stated),0.441
19,Cc1nc(C)n(CC2CCCN(Cc3cn4c(C)cccc4n3)C2)n1 (configuration not stated),-6.01
20,Cc1cnn(CC2CCCCN2CCCS(C)(=O)=O)c1 (configuration not stated),-10.1
21,COc1ccc(CC(=O)N2CCCC(n3cccn3)C2)cc1F (configuration not stated),-4.62
22,O=C(NCCCN1CCc2ccccc2C1)c1ccccc1Br,-10.2
23,COc1cc(C(=O)NC(CC(=O)O)c2cccs2)cc(OC)c1C (configuration not stated),-19.1

row,Compound,cytotoxicity at 10 µM [%]
1,COc1ccc(COCC(O)CNC(=O)c2cc(C)no2)cc1 (configuration not stated),0.742
2,COC1CCN(C(=O)CCc2c(C)nc3ccnn3c2C)CC1,-5.72
3,CC(C)(O)CN1CCN(C(=O)c2sccc2C2CC2)CC1,5.37
4,CCc1nc(CN2CCN(C(=O)CCc3ccccc3)CC2)cs1,5.25
5,CCn1cnnc1CNC(=O)N1CCCN(C(C)=O)CC1,1.18
6,CCN(CC)CCCNc1nc(C)nc2c1CCN(C)C2,3.19
7,CN(C)C1CCN(C(=O)c2ccnn2-c2ccc3ccccn23)CC1,-114
8,O=C(c1ccco1)N1C[C@@H]2CN(c3ccccn3)C[C@@H]2C1,-1.27
9,CC(C)C(=O)N1CCN(Cc2ccccn2)CC2(CC(=O)N(C)C2)C1 (configuration not stated),0.0515
10,O=C(c1ccoc1)N1CC[C@H]2OCC[C@@]2(COc2ncccc2F)C1,-9.31
11,Cc1noc([C@@H]2C[C@H]3CN(Cc4cc(C)on4)C[C@H]3O2)n1,-9.33
12,Cc1nn(C(C)C)c(C)c1CN1CCN(C2CCCCC2)C(=O)C1,6.63
13,c1coc(CN2CCCC3(COCCN(Cc4c[nH]nn4)C3)C2)c1 (configuration not stated),-12.2
14,CC(=O)NCC(=O)N1CC[C@H](OCC2CC2)[C@@H]1Cc1cccnc1,-1.99
15,Cc1sc(CN)nc1-c1ccc(Cl)cc1,-3.07
16,O=c1c2sccc2nc2n1CCN(Cc1ccsc1)CC2,-25.4
17,Cc1nc(N2CCOCC2)nc2c1CCN(Cc1cccnc1)CC2,-0.368
18,CC(C)N(C)Cc1cncc2c1CCN(Cc1cccs1)C2,-112
19,CC(C)n1cc(-n2cc3nc(N4CCOCC4)[nH]cc-3c2=O)cn1,4.48
20,NC(=O)NCC(=O)N1C[C@@H]2CC[C@H]1CN(Cc1ccccc1)C2,-13.4
